Reference: ChEMBL document CHEMBL2380289, “Ligand based approach to L-type calcium channel by imidazo[2,1-b]thiazole-1,4-dihydropyridines: from heart activity to brain affinity” (J Med Chem, 2013)

Columns and labels:
[1] = Displacement of [3H]-PN200-110 from L-type calcium channel in Hartley guinea pig ventricular membrane […] after 90 mins; parameters: species or system Cavia porcellus
[2] = Displacement of [3H]-PN200-110 from L-type calcium channel dihydropyridine binding site in Wistar rat cortex homogenate after 60 mins by liquid scintillation spectometric analysis; format: tissue-based
How it was run: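 Competition binding on rat cortex homogenate with (+)-[5-methyl-3H]PN200-110. Compounds are dissolved in DMSO as 10⁻² M stocks and diluted in buffer. Six displacer concentrations are tested, each in triplicate. IC50 is obtained by −log probit analysis and Ki by the Prusoff method. Values are mean ± SEM of 3−5 separate experiments done in triplicate.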

[3] = species: Cavia porcellus; test: Displacement of [3H]-PN200-110 from L-type calcium channel in Hartley guinea pig ventricular membrane […] after 90 mins relative to control
[4] = system: HEK293; test: Displacement of [3H]-PN200-110 from voltage-gated calcium channel subunit alpha Cav1.2a (unknown origin) expressed in HEK293 cells at 100 uM after 90 mins by liquid scintillation counting analysis relative to control; format: cell-based; conditions: Homo sapiens
[5] = Displacement of [3H]-PN200-110 from L-type calcium channel in Hartley guinea pig atrial membrane after 90 mins; format: cell membranes, Cavia porcellus, Cardiac atrium
How it was run: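 Guinea pig atrial membranes are labelled at the 1,4-DHP site with (+)-[5-methyl-3H]PN200-110 at 0.5 nM. Competitor is added over 0.001−100 μM from 10⁻² M DMSO stocks diluted in buffer. Results are given as IC50 and Ki, mean ± SEM. Student's t-test is applied with P<0.001.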

[6] = species: Rattus norvegicus; test: Displacement of [3H]-PN200-110 from L-type calcium channel dihydropyridine binding site in Wistar rat cortex homogenate at 100 uM after 60 mins by liquid scintillation spectometric analysis relative to control; format: tissue-based
How it was run: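 Binding on rat cortex homogenate using (+)-[5-methyl-3H]PN200-110. The read-out is percent of maximal radioligand displacement at 100 μM test compound. Compounds are made up as 10⁻² M DMSO stocks and diluted in buffer. Values are from 3−5 separate experiments done in triplicate.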

[7] = species: Cavia porcellus; test: Displacement of [3H]-PN200-110 from L-type calcium channel in Hartley guinea pig atrial membrane at 100 uM after 90 mins relative to control; format: cell membranes; conditions: Cardiac atrium
[8] = Negative chronotropic activity in guinea pig right atrium assessed as decrease in atrial rate; format: functional, tissue-based; conditions: Cavia porcellus, Cardiac atrium
How it was run: (§1)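 Isolated guinea pig atria are used, with left atria driven at 1 Hz. Compounds are added cumulatively. EC50 is derived from log concentration−response curves by Litchfield–Wilcoxon probit analysis, n = 6−7. EC50 is not calculated when the maximal effect is below 50%.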

[9] = system: Ileum; test: Relaxant activity in potassium depolarized guinea pig ileum longitudinal smooth muscle assessed as inhibition of calcium-induced contraction at 10^-4 M relative to control; format: functional, Cavia porcellus; parameters: scale not given: the % may be the effect or the level left
[10] = system: Ileum; test: Relaxant activity in potassium depolarized guinea pig ileum longitudinal smooth muscle assessed as inhibition of calcium-induced contraction; format: functional, tissue-based; conditions: Cavia porcellus
How it was run: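 K⁺-depolarized (80 mM) guinea pig ileum longitudinal smooth muscle is used. Calcium-induced contraction is measured with cumulative compound addition.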

[11] = Negative inotropic activity in guinea pig left atrium assessed as decrease in developed tension at 10^-6 M relative to control; format: functional, Cavia porcellus, Cardiac atrium; parameters: scale not given: the % may be the effect or the level left
[12] = Negative chronotropic activity in guinea pig right atrium assessed as decrease in atrial rate at 5x10'-5 M relative to control; format: functional, Cavia porcellus, Cardiac atrium; parameters: scale not given: the % may be the effect or the level left
[13] = system: Aorta; test: Relaxant activity in potassium depolarized guinea pig aortic strips assessed as inhibition of calcium-induced contraction at 10^-4 M relative to control; format: functional, Cavia porcellus; parameters: scale not given: the % may be the effect or the level left
How it was run: (§2)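 Guinea pig aortic strips and ileum longitudinal smooth muscle are depolarized with 80 mM K⁺. The read-out is percent inhibition of calcium-induced contraction. Aorta is tested at 10⁻⁴ M and ileum at 10⁻⁵ M.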

[14] = system: Ileum; test: Relaxant activity in potassium depolarized guinea pig ileum longitudinal smooth muscle assessed as inhibition of calcium-induced contraction at 5x10'-6 M relative to control; format: functional, Cavia porcellus; parameters: scale not given: the % may be the effect or the level left
[15] = Negative chronotropic activity in guinea pig right atrium assessed as decrease in atrial rate at 10^-5 M relative to control; format: functional, Cavia porcellus, Cardiac atrium; parameters: scale not given: the % may be the effect or the level left
[16] = system: Ileum; test: Relaxant activity in potassium depolarized guinea pig ileum longitudinal smooth muscle assessed as inhibition of calcium-induced contraction at 10^-5 M relative to control; format: functional, Cavia porcellus; parameters: scale not given: the % may be the effect or the level left; how it was run: as §2
[17] = Negative chronotropic activity in guinea pig right atrium assessed as decrease in atrial rate at 10^-4 M relative to control; format: functional, Cavia porcellus, Cardiac atrium; parameters: scale not given: the % may be the effect or the level left
How it was run: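 The read-out is decrease in rate of spontaneously beating isolated guinea pig right atrium at 10⁻⁴ M. It is expressed as percent change from control, n = 7−8.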

[18] = Negative inotropic activity in guinea pig left atrium assessed as decrease in developed tension at 10^-4 M relative to control; format: functional, Cavia porcellus, Cardiac atrium; parameters: scale not given: the % may be the effect or the level left
[19] = Displacement of [3H]-PN200-110 from voltage-gated calcium channel subunit alpha Cav1.2a (unknown origin) expressed in HEK293 cells after 90 mins by liquid scintillation counting analysis; format: cell-based, Homo sapiens
How it was run: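 Intact HEK-293 cells stably transfected with a rabbit Cav1.2a (α1c-a) plasmid are used. They are incubated with 0.5 nM (+)-[5-methyl-3H]PN200-110 plus competitor at 0.001−100 μM, from 10⁻² M DMSO stocks diluted in buffer. IC50 values are given as mean ± SEM.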

[20] = Selectivity ratio of EC50 for negative chronotropic activity in guinea pig right atrium to EC50 for negative inotropic activity in guinea pig left atrium; format: functional, Cavia porcellus, Cardiac atrium
[21] = Negative inotropic activity in guinea pig left atrium assessed as decrease in developed tension; format: functional, tissue-based; conditions: Cavia porcellus, Cardiac atrium; how it was run: as §1
[22] = Negative inotropic activity in guinea pig left atrium assessed as decrease in developed tension at 10^-5 M relative to control; format: functional, Cavia porcellus, Cardiac atrium; parameters: scale not given: the % may be the effect or the level left
[23] = system: Aorta; test: Relaxant activity in potassium depolarized guinea pig aortic strips assessed as inhibition of calcium-induced contraction at 5x10'-5 M relative to control; format: functional, Cavia porcellus; parameters: scale not given: the % may be the effect or the level left
[24] = Negative chronotropic activity in guinea pig right atrium assessed as decrease in atrial rate at 5x10'-6 M relative to control; format: functional, Cavia porcellus, Cardiac atrium; parameters: scale not given: the % may be the effect or the level left
[25] = system: Ileum; test: Relaxant activity in potassium depolarized guinea pig ileum longitudinal smooth muscle assessed as inhibition of calcium-induced contraction at 10^-7 M relative to control; format: functional, Cavia porcellus; parameters: scale not given: the % may be the effect or the level left

SMILES	IC50 [1] [nM]	Ki [1] [nM]	IC50 [2] [nM]	Ki [2] [nM]	%max [3] [%]	IC50 [5] [nM]	Ki [5] [nM]	%max [6] [%]	%max [7] [%]	EC50 [8] [nM]	IC50 [10] [nM]	%max [4] [%]	Activity [11] [%]	Activity [13] [%]	Activity [16] [%]	Activity [17] [%]	other results
COC(=O)C1=C(C)NC(C)=C(C(=O)OC)C1c1c(-c2ccncc2)nc2sc(C)cn12	–	–	–	–	–	–	–	–	–	7490	9690	–	44	4	–	–	Activity [9]: 97%; Activity [12]: 93%
COC(=O)C1=C(C)NC(C)=C(C(=O)OC)C1c1c(-c2ccccn2)nc2sc(C)cn12	–	–	–	–	–	–	–	–	–	39900	2810	–	42	13	78	72	–
COC(=O)C1=C(C)NC(C)=C(C(=O)OC)C1c1c(Cl)nc2scc(C)n12	–	–	106000	34700	–	–	–	52	–	–	–	–	–	–	–	–	–
COC(=O)C1=C(C)NC(C)=C(C(=O)OC)C1c1c(-c2ccsc2)nc2sc(C)cn12	–	–	–	–	–	–	–	–	–	2300	3520	–	–	6	74	85	Activity [18]: 12%
COC(=O)C1=C(C)NC(C)=C(C(=O)OC)C1c1c(-c2cc(OC)cc(OC)c2)nc2sccn12	840	310	1210	410	60	250	90	79	54	–	–	50	–	–	–	–	IC50 [19]: 610 nM; Ki [19]: 190 nM
COC(=O)C1=C(C)NC(C)=C(C(=O)OC)C1c1c(-c2ccsc2)nc2sccn12	2050	740	1030	740	70	240	52	53	60	1060	2.3	65	–	11	–	–	Activity [24]: 87%; Activity [18]: 47%; Activity [25]: 85%; IC50 [19]: 490 nM; Ki [19]: 150 nM

Second part, led by results:

IC50 [1] [nM]	Ki [1] [nM]	IC50 [2] [nM]	Ki [2] [nM]	%max [3] [%]	IC50 [5] [nM]	Ki [5] [nM]	%max [6] [%]	%max [7] [%]	EC50 [8] [nM]	IC50 [10] [nM]	SMILES	%max [4] [%]	Activity [11] [%]	Activity [13] [%]	Activity [16] [%]	Activity [17] [%]	other results
450	160	990	330	96	290	90	90	92	–	–	COC(=O)C1=C(C)NC(C)=C(C(=O)OC)C1c1c(-c2cccc(OC)c2)nc2sccn12	< 50	–	–	–	–	–
–	–	–	–	–	–	–	–	–	–	960	COC(=O)C1=C(C)NC(C)=C(C(=O)OC)C1c1c(-c2ccncc2)nc2sccn12	–	46	14	–	–	Activity [14]: 90%; Activity [15]: 25%
–	–	–	–	–	–	–	–	–	24400	2570	COC(=O)C1=C(C)NC(C)=C(C(=O)OC)C1c1c(-c2ccccn2)nc2sccn12	–	–	–	87	71	Ratio EC50 [20]: 45; EC50 [21]: 540 nM; Activity [22]: 58%; Activity [23]: 28%
–	–	38600	13900	< 50	140	49	52	91	–	–	COC(=O)C1=C(C)NC(C)=C(C(=O)OC)C1c1c(-c2ccccc2C(F)(F)F)nc2sccn12	< 50	–	–	–	–	–
